Measurements published in ChEMBL document CHEMBL2062460, “Disubstituted thiourea derivatives and their activity on CNS: synthesis and biological evaluation” (Eur J Med Chem, 2012).
≈ marks a conversion by molar mass, not a printed value. Calls of active or inactive are those of the source. The calls are words filed in the database; no cut-off is given here.

How the values were obtained:
[1] = tested on: Pseudomonas aeruginosa; experiment: Antibacterial activity against Pseudomonas aeruginosa NCTC 6749 at 400 ug/disc after 18 hrs by disc diffusion method; type: functional, organism-based
Method in brief: (§1)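 Disc diffusion per CLSI on Mueller–Hinton II agar; 9 mm paper discs loaded from methanol or DMSO solutions to 400 µg per disc, dried; growth inhibition zone diameter read after 18 h at 35 °C.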

[2] = tested on: Staphylococcus aureus; experiment: Antibacterial activity against methicillin-resistant Staphylococcus aureus clinical isolate 376/09 after 18 hrs by twofold serial agar dilution technique; type: functional; conditions: clinical isolate 376/09, 18 h
Method in brief: (§2)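 Clinical isolates came from patients in Warsaw Medical University Hospitals and were classed as methicillin-susceptible or -resistant. MIC was determined by twofold serial agar dilution on Mueller–Hinton II agar (CLSI), 3.125–400 µg/mL in agar, with compounds in methanol or DMSO. Inoculum was 10^4 CFU/mL and plates were read after 18 h at 35 °C.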

[3] = tested on: Candida albicans; experiment: Antifungal activity against Candida albicans ATCC 90028 at 400 ug/disc after 18 hrs by disc diffusion method; type: functional, organism-based
Method in brief: (§3)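 Yeasts tested by disc diffusion (CLSI) on RPMI agar with 2% glucose; 9 mm paper discs bearing 400 µg compound from methanol or DMSO solution; inhibition zone diameter read after 18 h at 35 °C.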

[4] = tested on: Micrococcus luteus; experiment: Antibacterial activity against Micrococcus luteus ATCC 10240 at 400 ug/disc after 18 hrs by disc diffusion method; type: functional; conditions: ATCC 10240, 18 h, read-out: DIZ; method in brief: as §1
[5] = tested on: Staphylococcus aureus; experiment: Antibacterial activity against Staphylococcus aureus ATCC 6538 at 400 ug/disc after 18 hrs by disc diffusion method; type: functional; conditions: ATCC 6538, 18 h, read-out: DIZ; method in brief: as §1
[6] = tested on: Staphylococcus aureus; experiment: Antibacterial activity against methicillin-resistant Staphylococcus aureus clinical isolate 307/08 after 18 hrs by twofold serial agar dilution technique; type: functional; conditions: clinical isolate 307/08, 18 h; method in brief: as §2
[7] = tested on: Human immunodeficiency virus 1; experiment: Antiviral activity against HIV1 infected in human MT4 cells assessed as virus-induced cytopathogenicity after 4 days by MTT assay; type: functional, organism-based; conditions: Human immunodeficiency virus 1, MT4, 96 h
[8] = tested on: Staphylococcus aureus; experiment: Antibacterial activity against Staphylococcus aureus ATCC 25923 at 400 ug/disc after 18 hrs by disc diffusion method; type: functional; conditions: ATCC 25923, 18 h, read-out: DIZ; method in brief: as §1
[9] = tested on: Pseudomonas aeruginosa; experiment: Antibacterial activity against Pseudomonas aeruginosa ATCC 27853 at 400 ug/disc after 18 hrs by disc diffusion method; type: functional, organism-based; method in brief: as §1
[10] = tested on: Bacillus cereus; experiment: Antibacterial activity against Bacillus cereus ATCC 11778 after 18 hrs by twofold serial agar dilution technique; type: functional; conditions: ATCC 11778, 18 h
[11] = tested on: Micrococcus luteus; experiment: Antibacterial activity against Micrococcus luteus ATCC 9341 at 400 ug/disc after 18 hrs by disc diffusion method; type: functional; conditions: ATCC 9341, 18 h, read-out: DIZ; method in brief: as §1
[12] = tested on: Staphylococcus aureus; experiment: Antibacterial activity against Staphylococcus aureus NCTC 4163 after 18 hrs by twofold serial agar dilution technique; type: functional; conditions: NCTC 4163, 18 h
Method in brief: (§4)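 Twofold serial agar dilution on Mueller–Hinton II agar, following CLSI guidelines. Compounds were dissolved in methanol or DMSO and tested at final agar concentrations of 3.125–400 µg/mL. Final inoculum was 10^4 CFU/mL.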

[13] = tested on: Staphylococcus epidermidis; experiment: Antibacterial activity against methicillin-resistant Staphylococcus epidermidis clinical isolate 377/09 after 18 hrs by twofold serial agar dilution technique; type: functional; conditions: clinical isolate 377/09, 18 h; method in brief: as §2
[14] = tested on: Bacillus subtilis; experiment: Antibacterial activity against Bacillus subtilis ATCC 6633 after 18 hrs by twofold serial agar dilution technique; type: functional; conditions: ATCC 6633, 18 h
[15] = tested on: Staphylococcus aureus; experiment: Antibacterial activity against methicillin-susceptible Staphylococcus aureus clinical isolate 372/09 after 18 hrs by twofold serial agar dilution technique; type: functional; conditions: clinical isolate 372/09, 18 h; method in brief: as §2
[16] = tested on: Staphylococcus aureus; experiment: Antibacterial activity against methicillin-resistant Staphylococcus aureus clinical isolate 275/08 after 18 hrs by twofold serial agar dilution technique; type: functional; conditions: clinical isolate 275/08, 18 h; method in brief: as §2
[17] = tested on: Staphylococcus aureus; experiment: Antibacterial activity against Staphylococcus aureus ATCC 25923 after 18 hrs by twofold serial agar dilution technique; type: functional; conditions: ATCC 25923, 18 h; method in brief: as §4
[18] = tested on: Staphylococcus aureus; experiment: Antibacterial activity against methicillin-resistant Staphylococcus aureus clinical isolate 329/08 after 18 hrs by twofold serial agar dilution technique; type: functional; conditions: clinical isolate 329/08, 18 h; method in brief: as §2
[19] = tested on: Staphylococcus epidermidis; experiment: Antibacterial activity against methicillin-resistant Staphylococcus epidermidis clinical isolate 340/09 after 18 hrs by twofold serial agar dilution technique; type: functional; conditions: clinical isolate 340/09, 18 h; method in brief: as §2
[20] = tested on: Escherichia coli; experiment: Antibacterial activity against Escherichia coli ATCC 25922 at 400 ug/disc after 18 hrs by disc diffusion method; type: functional, organism-based; method in brief: as §1
[21] = tested on: Bacillus subtilis; experiment: Antibacterial activity against Bacillus subtilis ATCC 6633 at 400 ug/disc after 18 hrs by disc diffusion method; type: functional; conditions: ATCC 6633, 18 h, read-out: DIZ; method in brief: as §1
[22] = tested on: Bordetella bronchiseptica; experiment: Antibacterial activity against Bordetella bronchiseptica ATCC 4617 at 400 ug/disc after 18 hrs by disc diffusion method; type: functional, organism-based; method in brief: as §1
[23] = tested on: Staphylococcus aureus; experiment: Antibacterial activity against Staphylococcus aureus ATCC 29213 at 400 ug/disc after 18 hrs by disc diffusion method; type: functional; conditions: ATCC 29213, 18 h, read-out: DIZ; method in brief: as §1
[24] = tested on: Escherichia coli; experiment: Antibacterial activity against Escherichia coli ATCC 10538 at 400 ug/disc after 18 hrs by disc diffusion method; type: functional, organism-based; method in brief: as §1
[25] = tested on: Staphylococcus aureus; experiment: Antibacterial activity against methicillin-susceptible Staphylococcus aureus clinical isolate 339/09 after 18 hrs by twofold serial agar dilution technique; type: functional; conditions: clinical isolate 339/09, 18 h; method in brief: as §2
[26] = tested on: Staphylococcus aureus; experiment: Antibacterial activity against methicillin-resistant Staphylococcus aureus clinical isolate 325/09 after 18 hrs by twofold serial agar dilution technique; type: functional; conditions: clinical isolate 325/09, 18 h; method in brief: as §2
[27] = tested on: Staphylococcus epidermidis; experiment: Antibacterial activity against methicillin-resistant Staphylococcus epidermidis clinical isolate 317/08 after 18 hrs by twofold serial agar dilution technique; type: functional; conditions: clinical isolate 317/08, 18 h; method in brief: as §2
[28] = tested on: Candida parapsilosis; experiment: Antifungal activity against Candida parapsilosis ATCC 22019 at 400 ug/disc after 18 hrs by disc diffusion method; type: functional, organism-based; method in brief: as §3
[29] = tested on: Staphylococcus epidermidis; experiment: Antibacterial activity against methicillin-resistant Staphylococcus epidermidis clinical isolate 315/08 after 18 hrs by twofold serial agar dilution technique; type: functional; conditions: clinical isolate 315/08, 18 h; method in brief: as §2
[30] = tested on: Staphylococcus aureus; experiment: Antibacterial activity against methicillin-susceptible Staphylococcus aureus clinical isolate 269/08 after 18 hrs by twofold serial agar dilution technique; type: functional; conditions: clinical isolate 269/08, 18 h; method in brief: as §2
[31] = tested on: Staphylococcus epidermidis; experiment: Antibacterial activity against methicillin-resistant Staphylococcus epidermidis clinical isolate 341/09 after 18 hrs by twofold serial agar dilution technique; type: functional; conditions: clinical isolate 341/09, 18 h; method in brief: as §2
[32] = tested on: Staphylococcus aureus; experiment: Antibacterial activity against methicillin-resistant Staphylococcus aureus clinical isolate 306/08 after 18 hrs by twofold serial agar dilution technique; type: functional; conditions: clinical isolate 306/08, 18 h; method in brief: as §2
[33] = tested on: Proteus vulgaris; experiment: Antibacterial activity against Proteus vulgaris NCTC 4635 at 400 ug/disc after 18 hrs by disc diffusion method; type: functional, organism-based; method in brief: as §1
[34] = tested on: Staphylococcus epidermidis; experiment: Antibacterial activity against methicillin-resistant Staphylococcus epidermidis clinical isolate 342/09 after 18 hrs by twofold serial agar dilution technique; type: functional; conditions: clinical isolate 342/09, 18 h; method in brief: as §2
[35] = tested on: Staphylococcus aureus; experiment: Antibacterial activity against methicillin-susceptible Staphylococcus aureus clinical isolate 338/08 after 18 hrs by twofold serial agar dilution technique; type: functional; conditions: clinical isolate 338/08, 18 h; method in brief: as §2
[36] = tested on: Pseudomonas aeruginosa; experiment: Antibacterial activity against Pseudomonas aeruginosa ATCC 15442 at 400 ug/disc after 18 hrs by disc diffusion method; type: functional, organism-based; method in brief: as §1

Fc1ccc(NC(=S)Nc2nc[nH]n2)cc1
diameter of the inhibition zone (DIZ) [1]: inactive
MIC [2]: 50 µg/mL (≈ 211 µM)
diameter of the inhibition zone (DIZ) [3]: inactive
zone of inhibition at 400 µg/disc [4]: 23 mm
zone of inhibition at 400 µg/disc [5]: 14 mm
MIC [6]: 50 µg/mL (≈ 211 µM)
EC50 [7]: > 100 µM
zone of inhibition at 400 µg/disc [8]: 18 mm
diameter of the inhibition zone (DIZ) [9]: inactive
MIC [10]: 6.25 µg/mL (≈ 26.3 µM)
zone of inhibition at 400 µg/disc [11]: 19 mm
MIC [12]: 50 µg/mL (≈ 211 µM)
MIC [13]: 50 µg/mL (≈ 211 µM)
MIC [14]: 12.5 µg/mL (≈ 52.7 µM)
MIC [15]: 50 µg/mL (≈ 211 µM)
MIC [16]: 100 µg/mL (≈ 421 µM)
MIC [17]: 50 µg/mL (≈ 211 µM)
MIC [18]: 50 µg/mL (≈ 211 µM)
MIC [19]: 50 µg/mL (≈ 211 µM)
diameter of the inhibition zone (DIZ) [20]: inactive
zone of inhibition at 400 µg/disc [21]: 22 mm
diameter of the inhibition zone (DIZ) [22]: inactive
zone of inhibition at 400 µg/disc [23]: 11 mm
diameter of the inhibition zone (DIZ) [24]: inactive
MIC [25]: 50 µg/mL (≈ 211 µM)
MIC [26]: 50 µg/mL (≈ 211 µM)
MIC [27]: 50 µg/mL (≈ 211 µM)
diameter of the inhibition zone (DIZ) [28]: inactive
MIC [29]: 50 µg/mL (≈ 211 µM)
MIC [30]: 50 µg/mL (≈ 211 µM)
MIC [31]: 100 µg/mL (≈ 421 µM)
MIC [32]: 50 µg/mL (≈ 211 µM)
diameter of the inhibition zone (DIZ) [33]: inactive
MIC [34]: 50 µg/mL (≈ 211 µM)
MIC [35]: 50 µg/mL (≈ 211 µM)
diameter of the inhibition zone (DIZ) [36]: inactive

S=C(Nc1ccc(I)cc1)Nc1nc[nH]n1
diameter of the inhibition zone (DIZ) [1]: inactive
MIC [2]: 50 µg/mL (≈ 145 µM)
diameter of the inhibition zone (DIZ) [3]: inactive
zone of inhibition at 400 µg/disc [4]: 16 mm
zone of inhibition at 400 µg/disc [5]: 12 mm
MIC [6]: 50 µg/mL (≈ 145 µM)
EC50 [7]: > 46 µM
zone of inhibition at 400 µg/disc [8]: 13 mm
diameter of the inhibition zone (DIZ) [9]: inactive
MIC [10]: 12.5 µg/mL (≈ 36.2 µM)
zone of inhibition at 400 µg/disc [11]: 13 mm
MIC [12]: 25 µg/mL (≈ 72.4 µM)
MIC [13]: 25 µg/mL (≈ 72.4 µM)
MIC [14]: 12.5 µg/mL (≈ 36.2 µM)
MIC [15]: 25 µg/mL (≈ 72.4 µM)
MIC [16]: 50 µg/mL (≈ 145 µM)
MIC [17]: 25 µg/mL (≈ 72.4 µM)
MIC [18]: 25 µg/mL (≈ 72.4 µM)
MIC [19]: 25 µg/mL (≈ 72.4 µM)
diameter of the inhibition zone (DIZ) [20]: inactive
zone of inhibition at 400 µg/disc [21]: 18 mm
diameter of the inhibition zone (DIZ) [22]: inactive
zone of inhibition at 400 µg/disc [23]: 13 mm
diameter of the inhibition zone (DIZ) [24]: inactive
MIC [25]: 50 µg/mL (≈ 145 µM)
MIC [26]: 25 µg/mL (≈ 72.4 µM)
MIC [27]: 50 µg/mL (≈ 145 µM)
diameter of the inhibition zone (DIZ) [28]: inactive
MIC [29]: 50 µg/mL (≈ 145 µM)
MIC [30]: 25 µg/mL (≈ 72.4 µM)
MIC [31]: 50 µg/mL (≈ 145 µM)
MIC [32]: 50 µg/mL (≈ 145 µM)
diameter of the inhibition zone (DIZ) [33]: inactive
MIC [34]: 25 µg/mL (≈ 72.4 µM)
MIC [35]: 50 µg/mL (≈ 145 µM)
diameter of the inhibition zone (DIZ) [36]: inactive
